Test results published in ChEMBL document CHEMBL2040841, “Design, synthesis and evaluation of triazole functionalized ring-fused 2-pyridones as antibacterial agents” (Eur J Med Chem, 2012).
Active and inactive are the calls of the source. No cut-off for these calls is given here.

Columns and labels:
Escherichia coli [1] = experiment: Inhibition of type 1 pili formation in uropathogenic Escherichia coli isolate UTI89 assessed as inhibition of biofilm formation after 24 hrs by crystal violet staining method; type: functional, organism-based; details: isolate UTI89, 24 h
Method in brief: (§1)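 UTI89 grown overnight in LB at 37 °C, then diluted 1:1000 in LB under type-1 pili inducing conditions. Compounds were added at a constant DMSO level, and the plates were incubated 24 h in humid boxes at 26 °C. Wells were washed with water, air dried and stained with 1% crystal violet, and absorbance was read at 600 nm. Growth was monitored in separate plates. Triplicates were compared with DMSO-treated controls.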

Escherichia coli [2] = experiment: Antibacterial activity against uropathogenic Escherichia coli isolate UTI89 assessed as inhibition of biofilm formation at 200 uM after 24 hrs by crystal violet staining method; type: functional, organism-based; method in brief: as §1

Row | Structure (SMILES) | EC50 (Escherichia coli [1]) | inhibition (Escherichia coli [2])
1 | O=C(O)[C@@H]1CSc2c(-c3c[nH]nn3)c(Cc3cccc4ccccc34)cc(=O)n21 | > 200 µM | inactive
2 | CCn1cc(-c2c(Cc3cccc4ccccc34)cc(=O)n3c2SC[C@H]3C(=O)O)nn1 | > 200 µM | inactive
3 | Cc1ccc(Cn2cc(-c3c(Cc4cccc5ccccc45)cc(=O)n4c3SC[C@H]4C(=O)O)nn2)cc1 | 75 µM | 
4 | O=C(O)[C@@H]1CSc2c(-c3cn([C@H](CO)Cc4ccccc4)nn3)c(Cc3cccc4ccccc34)c(Br)c(=O)n21 | 150 µM | 
5 | O=C(O)[C@@H]1CSc2c(-c3cn(Cc4ccccc4)nn3)c(Cc3cccc4ccccc34)c(Br)c(=O)n21 | 100 µM | 
6 | O=C(O)c1c(-c2cn(Cc3ccccc3)nn2)sc2c(C3CC3)c(Cc3cccc4ccccc34)cc(=O)n12 | > 200 µM | inactive
7 | O=C(O)[C@@H]1CSc2c(-c3cn(CC4CC4)nn3)c(Cc3cccc4ccccc34)c(Br)c(=O)n21 | > 200 µM | inactive
8 | Cn1cc(-c2c(Cc3cccc4ccccc34)c(Br)c(=O)n3c2SC[C@H]3C(=O)O)nn1 | > 200 µM | inactive
9 | O=C(O)[C@@H]1CSc2c(-c3cn(Cc4ccccc4)nn3)c(Cc3cccc4ccccc34)cc(=O)n21 | 100 µM | 
10 | Nc1ccc(Cn2cc(-c3c(Cc4cccc5ccccc45)cc(=O)n4c3SC[C@H]4C(=O)O)nn2)cc1 | > 200 µM | inactive
11 | O=C(O)c1c(-c2c[nH]nn2)sc2c(-c3cccc(C(F)(F)F)c3)c(Cc3cccc4ccccc34)cc(=O)n12 | > 200 µM | inactive
12 | O=C(O)[C@@H]1CSc2c(-c3cn(CC4CC4)nn3)c(Cc3cccc4ccccc34)cc(=O)n21 | > 200 µM | inactive
13 | O=C(O)[C@@H]1CSc2c(-c3c[nH]nn3)c(Cc3cccc4ccccc34)c(Br)c(=O)n21 | > 200 µM | inactive
14 | O=C(O)[C@@H]1CSc2c(-c3cn(Cc4ccc([N+](=O)[O-])cc4)nn3)c(Cc3cccc4ccccc34)c(Br)c(=O)n21 | 35 µM | 
15 | Cc1ccc(Cn2cc(-c3c(Cc4cccc5ccccc45)c(Br)c(=O)n4c3SC[C@H]4C(=O)O)nn2)cc1 | 200 µM | inactive
16 | O=C(O)[C@@H]1CSc2c(-c3cn([C@@H]4OC[C@@H](O)[C@H](O)[C@H]4O)nn3)c(Cc3cccc4ccccc34)c(Br)c(=O)n21 | > 200 µM | inactive
17 | Cn1cc(-c2sc3c(-c4cccc(C(F)(F)F)c4)c(Cc4cccc5ccccc45)cc(=O)n3c2C(=O)O)nn1 | 9 µM | 
18 | Cn1cc(-c2c(Cc3cccc4ccccc34)cc(=O)n3c2SC[C@H]3C(=O)O)nn1 | > 200 µM | inactive
19 | O=C(O)[C@@H]1CSc2c(-c3cn([C@@H]4OC[C@@H](O)[C@H](O)[C@H]4O)nn3)c(Cc3cccc4ccccc34)cc(=O)n21 | > 200 µM | inactive
20 | Cn1cc(-c2sc3c(C4CC4)c(Cc4cccc5ccccc45)cc(=O)n3c2C(=O)O)nn1 | 150 µM | inactive
21 | O=C(O)c1c(-c2c[nH]nn2)sc2c(C3CC3)c(Cc3cccc4ccccc34)cc(=O)n12 | 75 µM | 
22 | CCn1cc(-c2c(Cc3cccc4ccccc34)c(Br)c(=O)n3c2SC[C@H]3C(=O)O)nn1 | > 200 µM | inactive
23 | O=C(O)c1c(-c2cn(Cc3ccccc3)nn2)sc2c(-c3cccc(C(F)(F)F)c3)c(Cc3cccc4ccccc34)cc(=O)n12 | 50 µM | 
24 | O=C(O)[C@@H]1CSc2c(-c3cn([C@H](CO)Cc4ccccc4)nn3)c(Cc3cccc4ccccc34)cc(=O)n21 | > 200 µM | inactive
